Experimental data as given in ChEMBL document CHEMBL1671680, “Pradimicin S, a highly soluble nonpeptidic small-size carbohydrate-binding antibiotic, is an anti-HIV drug lead for both microbicidal and systemic use” (Antimicrob Agents Chemother, 2010).
pEC50, pIC50: −log10 of the molar value. Calls of active or inactive are those of the source. No cut-off for these calls is given here.

Key:
[1] = Cytotoxicity against human PBMC cells after 3 to 4 days; assay type: cell-based
[2] = system: Human immunodeficiency virus 1; assay: Antiviral activity against HIV-1 3B infected in human HUT78 cells assessed as prevention of syncytium formation between persistently HIV-1 3B-infected HUT-78 cells and uninfected SupT1 cells after 3 to 4 days by ELISA; assay type: functional, organism-based; conditions: Human immunodeficiency virus 1, 3B, SUP-T1
[3] = system: Human immunodeficiency virus 1; assay: Antiviral activity against X4 tropic HIV-1 3B infected in human Raji cells expressing DC-SIGN gene assessed as prevention of syncytium formation between persistently HIV-1 3B-infected Raji cells and uninfected human C8166 cells after 36 to 42 hrs by microscopic analysis; assay type: functional, organism-based; conditions: Human immunodeficiency virus 1, 3B
In short: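 Raji/DC-SIGN cells exposed 60 min to HIV-1 IIIB (2.2 × 10^6 pg/ml p24), washed by two centrifugations, then plated with compound dilutions and C8166 cells (10^7/ml, 50 μl); cocultures at 37°C scored microscopically for syncytia at ~36–48 h.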

[4] = Antiviral activity against SIV mac251 infected in human Raji cells expressing DC-SIGN gene assessed as inhibition of virus capture by Raji cells after 60 mins by ELISA; assay type: functional, cell-based, Simian immunodeficiency virus - mac; conditions: Simian immunodeficiency virus, 251, Raji, 1 h
[5] = Antiviral activity against SIV mac251 infected in human Raji cells expressing DC-SIGN gene assessed as prevention of syncytium formation between persistently […]-infected Raji cells and uninfected human C8166 cells after 60 mins by ELISA; assay type: functional, cell-based, Simian immunodeficiency virus - mac; conditions: Simian immunodeficiency virus, 251, Raji, 1 h
[6] = system: Human immunodeficiency virus 1; assay: Binding affinity to HIV-1 HXB2 gp41 assessed as association rate constant after 6 mins by SPR analysis in presence of 10 mM CaCl2
PBMC [7] = assay: Immunostimulatory activity against human PBMC assessed as IL1-beta production at 21 uM after 72 hrs; assay type: functional, cell-based
In short: (§1)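 Unstimulated PBMCs and PHA-blasts from three donors, in three independent experiments, cultured with test compound at 20 μg/ml (21 or 22 μM). Supernatants collected after 72 h. The cytokine profile was read on a Bio-Plex 27-plex human cytokine bead immunoassay, using beads coupled to cytokine-specific monoclonal antibodies and run per the kit instructions.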

PBMC [8] = assay: Immunostimulatory activity against human PBMC assessed as IL-8 production at 21 uM after 72 hrs; assay type: functional, cell-based; in short: as §1
PBMC [9] = assay: Immunostimulatory activity against human PBMC assessed as IL-15 production at 21 uM after 72 hrs; assay type: functional, cell-based; in short: as §1
PBMC [10] = assay: Immunostimulatory activity against human PBMC assessed as eotoxin production at 21 uM after 72 hrs; assay type: functional, cell-based
In short: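 In three independent experiments, PBMCs and PHA-blasts from three donors were cultured with compound for 72 h. Supernatants were analysed with a bead-based 27-plex human cytokine immunoassay covering interleukins, chemokines, growth factors, IFN-γ and TNF-α.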

PBMC [11] = assay: Immunostimulatory activity against human PBMC assessed as MIP-1beta production at 21 uM after 72 hrs; assay type: functional, cell-based; in short: as §1
PBMC [12] = assay: Immunostimulatory activity against human PBMC assessed as IL-4 production at 22 uM after 72 hrs; assay type: functional, cell-based; in short: as §1
PBMC [13] = assay: Immunostimulatory activity against human PBMC assessed as IL-9 production at 22 uM after 72 hrs; assay type: functional, cell-based; in short: as §1
PBMC [14] = assay: Immunostimulatory activity against human PBMC assessed as IL-13 production at 22 uM after 72 hrs; assay type: functional, cell-based; in short: as §1
PBMC [15] = assay: Immunostimulatory activity against human PBMC assessed as IL-15 production at 22 uM after 72 hrs; assay type: functional, cell-based; in short: as §1
PBMC [16] = assay: Immunostimulatory activity against human PBMC assessed as IP-10 production at 22 uM after 72 hrs; assay type: functional, cell-based; in short: as §1
PBMC [17] = assay: Immunostimulatory activity against human PBMC assessed as PDGF production at 22 uM after 72 hrs; assay type: functional, cell-based; in short: as §1
PBMC [18] = assay: Immunostimulatory activity against human PBMC assessed as suppression of IL-9 production at 21 uM after 72 hrs; assay type: functional; in short: as §1
PBMC [19] = assay: Immunostimulatory activity against human PBMC assessed as suppression of PDGF production at 21 uM after 72 hrs; assay type: functional; in short: as §1
PBMC [20] = assay: Immunostimulatory activity against human PBMC assessed as suppression of RANTES production at 22 uM after 72 hrs; assay type: functional
PBMC [21] = assay: Immunostimulatory activity against human PBMC assessed as suppression of IL-9 production at 22 uM after 72 hrs; assay type: functional; in short: as §1
PBMC [22] = assay: Immunostimulatory activity against human PBMC assessed as suppression of IL-13 production at 22 uM after 72 hrs; assay type: functional; in short: as §1
PBMC [23] = assay: Immunostimulatory activity against human PBMC assessed as suppression of G-CSF production at 22 uM after 72 hrs; assay type: functional; in short: as §1
[24] = system: Human immunodeficiency virus 1; assay: Binding affinity to HIV-1 3B gp120 after 6 mins by SPR analysis at pH 4
[25] = system: Human immunodeficiency virus 1; assay: Antiviral activity against R5 tropic HIV-1 clade G isolate BCF-DIOUM infected in human PBMC assessed as inhibition of viral replication […] by ELISA; assay type: functional, organism-based; conditions: Human immunodeficiency virus 1, clade G isolate BCF-DIOUM
In short: (§2)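 PBMCs from healthy donors were stimulated with PHA (2 μg/ml) for 3 days, then seeded at 0.5 × 10^6 cells/well in RPMI 1640 with 10% FCS, IL-2 (25 U/ml) and compound. Virus was added at a final 250 pg p24/ml. Supernatant was taken at day 12 for p24 antigen ELISA.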

[26] = system: Human immunodeficiency virus 1; assay: Antiviral activity against X4 tropic HIV-1 Bal infected in human PBMC assessed as inhibition of viral replication […] by ELISA; assay type: functional, organism-based; conditions: Human immunodeficiency virus 1, Bal; in short: as §2
[27] = system: Human immunodeficiency virus 1; assay: Ratio of EC90 to EC50 for R5 tropic HIV-1 clade A isolate UG273 infected in human PBMC; assay type: functional
In short: (§3)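 PBMCs from healthy donors were PHA-stimulated (2 μg/ml, 3 days, 37°C), then seeded at 0.5 × 10^6 per well with compound dilutions in RPMI 1640 with 10% FCS and IL-2 (25 U/ml). Virus was added at 250 pg p24 or p27/ml final. On day 12, supernatant HIV-1 p24 or HIV-2 p27 was measured by ELISA, giving EC50 and EC90.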

[28] = system: Human immunodeficiency virus 1; assay: Ratio of EC90 to EC50 for R5 tropic HIV-1 clade B isolate US2 infected in human PBMC; assay type: functional; in short: as §3
[29] = system: Human immunodeficiency virus 1; assay: Ratio of EC90 to EC50 for R5 tropic HIV-1 clade G isolate BCF-DIOUM infected in human PBMC; assay type: functional; in short: as §3
[30] = Cytotoxicity against human C8166 cells after 3 to 4 days; assay type: cell-based
In short: (§4)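 Cells seeded at 20,000–75,000 per well with compound dilutions, incubated 3–4 days at 37°C, and counted on a Coulter particle counter; CC50 is the concentration inhibiting proliferation by 50%.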

[31] = Cytotoxicity against human Molt4 cells after 3 to 4 days; assay type: cell-based; conditions: MOLT-4 cells; in short: as §4
[32] = system: Human immunodeficiency virus 1; assay: Antiviral activity against X4 tropic HIV-1 clade D isolate UG270 infected in human PBMC assessed as inhibition of viral replication after 12 days by ELISA; conditions: Human immunodeficiency virus 1, clade D isolate UG270, 12 days
[33] = system: Human immunodeficiency virus 1; assay: Antiviral activity against R5 tropic HIV-1 clade A/E isolate ID12 infected in human PBMC assessed as inhibition of viral replication after 12 days by ELISA; conditions: Human immunodeficiency virus 1, clade A/E isolate ID12, 12 days

CN[C@@H]1[C@H](O[C@@H]2O[C@H](CO)[C@@H](O)[C@H](OS(=O)(=O)O)[C@H]2O)[C@@H](O)[C@H](O[C@H]2c3cc(C)c(C(=O)N[C@H](C)C(=O)O)c(O)c3-c3c(cc4c(c3O)C(=O)c3cc(OC)cc(O)c3C4=O)[C@@H]2O)O[C@@H]1C [PRADIMICIN S]
CC50 [1]: > 230 µM | pEC50 [2]: 5.22 | pEC50 [3]: 5.29 | pIC50 [4]: 4.80 | pIC50 [5]: 4.80 | Ka [6]: 2.73 ×10³ /M/s | Activity (PBMC [7]): inactive | Activity (PBMC [8]): inactive | Activity (PBMC [9]): inactive | Activity (PBMC [10]): inactive | Activity (PBMC [11]): inactive | Activity (PBMC [12]): inactive | Activity (PBMC [13]): inactive | Activity (PBMC [14]): inactive | Activity (PBMC [15]): inactive | Activity (PBMC [16]): inactive | Activity (PBMC [17]): inactive | fold change (FC) (PBMC [18]): 2 | fold change (FC) (PBMC [19]): 2 | fold change (FC) (PBMC [20]): 4 | fold change (FC) (PBMC [21]): 2 | fold change (FC) (PBMC [22]): 2 | fold change (FC) (PBMC [23]): 2 | Activity [24]: Active | pEC50 [25]: 4.77 | pEC50 [26]: 5.28 | Ratio [27]: 2 | Ratio [28]: 2 | Ratio [29]: 2 | CC50 [30]: > 230 µM | CC50 [31]: > 230 µM | pEC50 [32]: 4.74 | pEC50 [33]: 4.82

CN[C@@H]1[C@H](O[C@@H]2OC[C@@H](O)[C@H](O)[C@H]2O)[C@@H](O)[C@H](O[C@H]2c3cc(C)c(C(=O)N[C@H](C)C(=O)O)c(O)c3-c3c(cc4c(c3O)C(=O)c3cc(OC)cc(O)c3C4=O)[C@@H]2O)O[C@@H]1C [PRADIMICIN A]
CC50 [1]: > 50 µM | pEC50 [2]: 5.47 | pEC50 [3]: 5.27 | pIC50 [4]: 4.80 | pIC50 [5]: 4.80 | Ka [6]: 1.96 ×10³ /M/s | Activity (PBMC [7]): inactive | Activity (PBMC [8]): inactive | Activity (PBMC [9]): inactive | Activity (PBMC [10]): inactive | Activity (PBMC [11]): inactive | Activity (PBMC [12]): inactive | Activity (PBMC [13]): inactive | Activity (PBMC [14]): inactive | Activity (PBMC [15]): inactive | Activity (PBMC [16]): inactive | Activity (PBMC [17]): inactive | fold change (FC) (PBMC [18]): 2 | fold change (FC) (PBMC [19]): 2 | fold change (FC) (PBMC [20]): 4 | fold change (FC) (PBMC [21]): 2 | fold change (FC) (PBMC [22]): 2 | fold change (FC) (PBMC [23]): 2 | Activity [24]: Active | pEC50 [25]: 5.17 | pEC50 [26]: 5.66 | Ratio [27]: 2 | Ratio [28]: 2 | Ratio [29]: 2 | CC50 [30]: > 50 µM | CC50 [31]: > 50 µM | pEC50 [32]: 5.52 | pEC50 [33]: 5.33
